The values below come from ChEMBL document CHEMBL1123282, “Antiinflammatory activity of substituted 6-hydroxypyrimido[2,1-f]purine-2,4,8(1H,3H,9H)-triones. Atypical nonsteroidal antiinflammatory agents” (J Med Chem, 1986).

Assay [1] concerns Rattus norvegicus. Put plainly: Compound was tested for gastric Ulcerogenic effect in rats, activity expressed as lesion length at a dose of 10 mg/kg.
Assay [2] relates to Rattus norvegicus. Put plainly: Compound was tested for intestinal Ulcerogenic effect in rats, activity expressed as ulcer incidence at a dose of 30 mg/kg. The assay is classed as functional. The gist of the method: (§1)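 Normal fed rats were gavaged once daily for three consecutive days at 10–300 mg/kg and killed 24 h after the last dose. Intestines were examined for ulcers, recording incidence per group of 8 and a lesion score (±SE).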

The test system of assay [3] is Rattus norvegicus. Put plainly: Compound was tested in vivo for antiinflammatory activity against chronic adjuvant arthritic rat by prophylactic inhibition 2 degree paw after peroral administration of 18 mg/kg of dose. The note with it: po.
Assay [4] concerns Rattus norvegicus. Briefly: Compound was tested for intestinal Ulcerogenic effect in rats, activity expressed as lesion score at a dose of 100 mg/kg. The assay is classed as functional. The gist of the method:
as §1

Assay [5] concerns Rattus norvegicus. Put plainly: Compound was tested in vivo for antiinflammatory activity against chronic adjuvant arthritic rat by prophylactic inhibition 2 degree paw after peroral administration of 36 mg/kg of dose. As to conditions: po.
Assay [6] deals with Rattus norvegicus. Put plainly: Antiinflammatory activity against collagen II arthritis in rats, activity% inhibition in injected paw edema. The assay is classed as functional. On the set-up: concentration or dose not given beside the values. The gist of the method: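 Rats immunised with bovine articular-cartilage type II collagen (dissolved in 0.01 M AcOH for 24 h at 4 °C, dialysed against saline) mixed in equal volume with incomplete Freund's adjuvant. Paws were examined weekly for 7 weeks. An animal counted as arthritic at Δ paw volume ≥8.0 (injected paw) or ≥4.0 (noninjected paw). Bone lesions were scored on lateral-projection foot radiographs. 16 rats/group.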

The test system of assay [7] is Rattus norvegicus. Put plainly: Compound was tested for intestinal Ulcerogenic effect in rats at a dose of 10 mg/kg. The format is functional. The gist of the method: as §1
For assay [8], the system named is Rattus norvegicus. Put plainly: Compound was tested for intestinal Ulcerogenic effect in rats, activity expressed as ulcer incidence at a dose of 10 mg/kg. The format is functional. Summed up:
as §1

Assay [9] relates to Rattus norvegicus. Put plainly: Compound was tested for intestinal Ulcerogenic effect in rats, activity expressed as lesion score at a dose of 10 mg/kg. The format is functional. The gist of the method:
as §1

Assay [10] relates to Rattus norvegicus. Put plainly: Compound was tested for gastric Ulcerogenic effect in rats, activity expressed as lesion length at a dose of 100 mg/kg.
For assay [11], the system named is Rattus norvegicus. Put plainly: Compound was tested for gastric Ulcerogenic effect in rats, activity expressed as lesion length at a dose of 30 mg/kg.
The subject of assay [12] is Rattus norvegicus. Briefly: Compound was tested for intestinal Ulcerogenic effect in rats, activity expressed as lesion score at a dose of 30 mg/kg. The assay is classed as functional. Summed up: as §1
Assay [13] has as its system Rattus norvegicus. Put plainly: Compound was tested for gastric Ulcerogenic effect in rats, activity expressed as lesion length at a dose of 300 mg/kg.
The test system of assay [14] is Rattus norvegicus. Briefly: Compound was tested for intestinal Ulcerogenic effect in rats at a dose of 100 mg/kg. The assay is classed as functional. The gist of the method:
as §1

For assay [15], the system named is Rattus norvegicus. Put plainly: Compound was tested in vivo for antiinflammatory activity against chronic adjuvant arthritic rat by prophylactic inhibition 1 degree paw after peroral administration of 36 mg/kg of dose. The note with it: po.
The subject of assay [16] is Rattus norvegicus. Put plainly: Compound was tested for intestinal Ulcerogenic effect in rats, activity expressed as ulcer incidence at a dose of 100 mg/kg. The format is functional. The gist of the method: as §1
The test system of assay [17] is Rattus norvegicus. Briefly: Compound was tested for intestinal Ulcerogenic effect in rats at a dose of 30 mg/kg. The format is functional. Summed up:
as §1

For assay [18], the system named is Rattus norvegicus. Put plainly: Compound was tested in vivo for antiinflammatory activity against chronic adjuvant arthritic rat by therapeutic inhibition 2 degree paw after peroral administration of 10 mg/kg of dose. The assay is classed as functional. The note with it: route oral.
For another assay, the target named is T1, Cyclooxygenase (Rattus norvegicus, UniProt P35355+Q63921).
T1 sequence (P35355 whole entry): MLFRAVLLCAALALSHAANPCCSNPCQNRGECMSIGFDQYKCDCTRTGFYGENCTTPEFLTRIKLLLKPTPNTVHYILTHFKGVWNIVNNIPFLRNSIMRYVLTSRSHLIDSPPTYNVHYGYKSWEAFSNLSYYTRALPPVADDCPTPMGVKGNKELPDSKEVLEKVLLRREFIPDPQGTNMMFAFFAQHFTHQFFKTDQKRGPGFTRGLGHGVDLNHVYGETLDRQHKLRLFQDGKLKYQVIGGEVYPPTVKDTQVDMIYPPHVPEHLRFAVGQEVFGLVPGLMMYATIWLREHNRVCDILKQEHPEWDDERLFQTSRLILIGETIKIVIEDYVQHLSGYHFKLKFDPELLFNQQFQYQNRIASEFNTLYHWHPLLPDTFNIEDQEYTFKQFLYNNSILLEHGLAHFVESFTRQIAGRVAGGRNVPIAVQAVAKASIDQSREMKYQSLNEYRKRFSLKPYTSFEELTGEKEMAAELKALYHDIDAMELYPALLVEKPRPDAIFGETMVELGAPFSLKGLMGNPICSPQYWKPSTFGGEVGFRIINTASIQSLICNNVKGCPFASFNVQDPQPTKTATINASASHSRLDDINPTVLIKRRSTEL
T1 sequence (Q63921 whole entry): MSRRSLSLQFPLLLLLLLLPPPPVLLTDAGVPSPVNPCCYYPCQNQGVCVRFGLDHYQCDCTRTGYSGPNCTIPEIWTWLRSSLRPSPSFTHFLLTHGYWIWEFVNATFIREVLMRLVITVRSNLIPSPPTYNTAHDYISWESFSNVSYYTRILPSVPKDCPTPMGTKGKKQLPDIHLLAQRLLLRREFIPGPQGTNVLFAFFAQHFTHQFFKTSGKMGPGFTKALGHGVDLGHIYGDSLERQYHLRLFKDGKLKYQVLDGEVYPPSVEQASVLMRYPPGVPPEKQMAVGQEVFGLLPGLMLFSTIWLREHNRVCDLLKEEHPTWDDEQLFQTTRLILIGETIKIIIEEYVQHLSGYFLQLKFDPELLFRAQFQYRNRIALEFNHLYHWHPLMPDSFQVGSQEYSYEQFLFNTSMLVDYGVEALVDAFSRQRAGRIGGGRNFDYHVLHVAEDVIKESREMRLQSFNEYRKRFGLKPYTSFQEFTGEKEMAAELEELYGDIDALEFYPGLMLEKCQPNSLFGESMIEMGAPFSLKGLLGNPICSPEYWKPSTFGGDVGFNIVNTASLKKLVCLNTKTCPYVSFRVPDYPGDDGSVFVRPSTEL
Briefly: In vitro inhibitory activity against Prostaglandin G/H synthase in rat neutrophils.

Assay [19] deals with Rattus norvegicus. Briefly: Compound was tested in vivo for antiinflammatory activity against chronic adjuvant arthritic rat by therapeutic inhibition 2 degree paw after peroral administration of 30 mg/kg of dose. The assay is classed as functional. The note with it: route oral.
Assay [20] has as its system Rattus norvegicus. Briefly: Compound was tested in vivo for antiinflammatory activity against chronic adjuvant arthritic rat by therapeutic inhibition 2 degree paw after peroral administration of 3.3 mg/kg of dose. The format is functional. The note with it: route oral.
Assay [21] deals with Rattus norvegicus. Briefly: Compound was tested in vivo for antiinflammatory activity against chronic adjuvant arthritic rat by therapeutic inhibition 1 degree paw after peroral administration of 10 mg/kg of dose. The format is functional. As to conditions: route oral.
The subject of assay [22] is Rattus norvegicus. Put plainly: Compound was tested in vivo for antiinflammatory activity against chronic adjuvant arthritic rat by therapeutic inhibition 1 degree paw after peroral administration of 30 mg/kg of dose. The assay is classed as functional. The note with it: route oral.
The subject of assay [23] is Rattus norvegicus. Put plainly: Compound was tested in vivo for antiinflammatory activity against chronic adjuvant arthritic rat by therapeutic inhibition 1 degree paw after peroral administration of 3.3 mg/kg of dose. The format is functional. The note with it: route oral.

For the compound `CCCc1c(O)n(Cc2ccc(F)cc2)c2nc3c(c(=O)n(C)c(=O)n3C)n2c1=O`, the Length in the assay with Rattus norvegicus [1] turned out to be 0 mm rat-1; in the assay on Rattus norvegicus [10], 0.2 mm rat-1; in the assay on Rattus norvegicus [11] it was 0 mm rat-1; in the assay with Rattus norvegicus [13], 0 mm rat-1. Further, the Ulcer incidence with Rattus norvegicus [2], with Rattus norvegicus [7], in the assay on Rattus norvegicus [8], in the assay on Rattus norvegicus [14] and in the assay with Rattus norvegicus [16] was 0 number/group each time. For the same compound, the inhibition in vivo at 18 mg/kg with Rattus norvegicus [3] was 49%. Further, the Lesion length in the assay with Rattus norvegicus [4] and with Rattus norvegicus [9] was 0 mm rat-1 each time. The inhibition in vivo at 36 mg/kg with Rattus norvegicus [5] stood at 67%; in the assay on Rattus norvegicus [15], 60%. This compound also yielded an Inhibition in the assay on Rattus norvegicus [6] of 38.2%. The Lesion score in the assay with Rattus norvegicus [12] is recorded as 0 mm rat-1.
Regarding `CC(C)=CCc1c(O)n(Cc2ccc(F)cc2)c2nc3c(c(=O)n(C)c(=O)n3C)n2c1=O`, the inhibition in vivo at 18 mg/kg in the assay on Rattus norvegicus [3] stood at 69%. The inhibition in vivo at 36 mg/kg was 69% in the assay on Rattus norvegicus [5] and 44% with Rattus norvegicus [15]. This compound also came in with an Inhibition in the assay on Rattus norvegicus [6] of 53.9%. For the same compound, the Ulcer incidence in the assay on Rattus norvegicus [17] turned out to be 0 number/group. For the same compound, the figures for the inhibition in vivo at 10 mg/kg with Rattus norvegicus [18] and with Rattus norvegicus [21] were 67% and 38%, respectively. On Cyclooxygenase, this compound registered an IC50 of 4.2 µM. Moreover, the inhibition in vivo at 30 mg/kg in the assay on Rattus norvegicus [19] turned out to be 87%; in the assay on Rattus norvegicus [22], 59%. The inhibition in vivo at 3.3 mg/kg came out at 43% with Rattus norvegicus [20] and 21% in the assay on Rattus norvegicus [23].
For `CC(C)=CCc1c(O)n(Cc2ccccc2)c2nc3c(c(=O)n(C)c(=O)n3C)n2c1=O`, the Length is reported as 0 mm rat-1 in the assay on Rattus norvegicus [1], 1 mm rat-1 in the assay on Rattus norvegicus [10], 0 mm rat-1 with Rattus norvegicus [11] and 9.6 mm rat-1 with Rattus norvegicus [13]. Besides, the Ulcer incidence in the assay with Rattus norvegicus [2] is 0 number/group; in the assay on Rattus norvegicus [7] it was 0 number/group; with Rattus norvegicus [8], 0 number/group; in the assay with Rattus norvegicus [17], 0 number/group; with Rattus norvegicus [14], 1 number/group; with Rattus norvegicus [16], 1 number/group. Moreover, the Lesion length in the assay on Rattus norvegicus [4] was determined as 0.1 mm rat-1; in the assay on Rattus norvegicus [9], 0 mm rat-1. Besides, the results for the inhibition in vivo at 10 mg/kg in the assay with Rattus norvegicus [18] and in the assay with Rattus norvegicus [21] were 70% and 54%, respectively. This compound also showed an IC50 against Cyclooxygenase of 2 µM. In addition, the figures for the inhibition in vivo at 30 mg/kg with Rattus norvegicus [19] and with Rattus norvegicus [22] were 83% and 63%, respectively. Also, the inhibition in vivo at 3.3 mg/kg with Rattus norvegicus [20] stood at 42%; in the assay with Rattus norvegicus [23] it was 24%. Besides, the Lesion score in the assay on Rattus norvegicus [12] is 0 mm rat-1.
